{"source": "ChEMBL document CHEMBL3868589", "about": "“Purification, Conformational Analysis, and Properties of a Family of Tigerinin Peptides from Skin Secretions of the Crowned Bullfrog Hoplobatrachus occipitalis” (J Nat Prod, 2016)", "key": {"Mus musculus [1]": {"species_on_record": "Mus musculus", "assay": "Toxicity in NIH Swiss mouse erythrocytes assessed as hemolytic activity up to 500 uM incubated for 60 mins", "details": "erythrocyte, 1 h", "how_it_was_run": "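Washed erythrocytes (2 × 10^7 cells) from male NIH Swiss mice incubated 60 min at 37 °C with peptides at 31−500 μM. LC50 taken as mean concentration giving 50% hemolysis across three independent incubations.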"}, "BRIN-BD11 [2]": {"system": "BRIN-BD11", "assay": "Inhibition of Katp in rat BRIN-BD11 cells assessed as minimum concentration required to produce 83% increase in rate of insulin release over the basal rate after 20 mins in presence of 5.6 mM glucose by radioimmunoassay", "assay_type": "cell-based", "how_it_was_run": "(§1)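 BRIN-BD11 clonal β-cells attached overnight at 37 °C, then 20 min at 37 °C in KRB buffer with 5.6 mM glucose, peptides up to 1 μM. Insulin in supernatant by radioimmunoassay, expressed per 10^6 cells per 20 min. Parallel controls: 10 mM alanine, 1 μM GLP-1, 30 mM KCl.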"}, "BRIN-BD11 [3]": {"system": "BRIN-BD11", "assay": "Inhibition of Katp in rat BRIN-BD11 cells assessed as insulin release at 1 uM after 20 mins in presence of 5.6 mM glucose by radioimmunoassay relative to basal level", "assay_type": "cell-based", "design": "scale not given: the % may be the effect or the level left", "how_it_was_run": "as §1"}, "Mus musculus [4]": {"species_on_record": "Mus musculus", "assay": "Cytotoxicity in mouse GLUTag cells assessed as effect on plasma membrane integrity through LDH release up to 1 uM after 20 mins in presence of glucose by nonradioactive CytoTox96 assay", "assay_type": "toxicity, cell-based", "how_it_was_run": "(§2)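 BRIN-BD11 and GLUTag cells exposed to peptides (1 nM to 1 μM; n = 3) for 20 min at 37 °C in KRB buffer with 5.6 mM glucose. Membrane integrity judged by LDH in supernatant, measured with CytoTox96 nonradioactive kit.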"}, "[5]": {"assay": "Induction of GLP1 release in mouse GLUTag cells at 1 uM after 2 hrs in presence of 2 mM glucose by ELISA relative to basal level"}, "Rattus norvegicus": {"species_on_record": "Rattus norvegicus", "assay": "Cytotoxicity in rat BRIN-BD11 cells assessed as effect on plasma membrane integrity through LDH release up to 1 uM after 20 mins in presence of glucose by nonradioactive CytoTox96 assay", "assay_type": "toxicity, cell-based", "details": "brin-bd11, 20 min", "how_it_was_run": "as §2"}, "Mus musculus [6]": {"species_on_record": "Mus musculus", "assay": "Antiinflammatory activity in C57BL/6 mouse unstimulated peritoneal cells assessed as reduction of IFN-gamma at 1 ug/ml after 24 hrs by ELISA", "assay_type": "functional", "how_it_was_run": "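Peritoneal cells lavaged with 5 mL cold PBS from unstimulated adult C57BL/6 mice (mixed macrophages, B-, T-, NK cells), resuspended in RPMI 1640 + 10% FBS, 2 × 10^5 cells/well. Peptides at 1, 5 and 10 μg/mL for 24 h at 37 °C; three independent incubations, 6 mice per group. IFN-γ in cell-free supernatant by ELISA in triplicate, compared with medium only.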"}, "[7]": {"assay": "Induction of GLP1 release in mouse GLUTag cells assessed as minimum concentration required to produce increase in rate of GPL1 release over the basal rate after 2 hrs in presence of 2 mM glucose by ELISA"}, "BRIN-BD11 [8]": {"system": "BRIN-BD11", "assay": "Inhibition of Katp in rat BRIN-BD11 cells assessed as minimum concentration required to produce increase in rate of insulin release over the basal rate after 20 mins in presence of 5.6 mM glucose by radioimmunoassay", "assay_type": "cell-based", "how_it_was_run": "as §1"}, "BRIN-BD11 [9]": {"system": "BRIN-BD11", "assay": "Inhibition of Katp in rat BRIN-BD11 cells assessed as increase in insulin release after 20 mins by radioimmunoassay", "assay_type": "cell-based"}, "BRIN-BD11 [10]": {"system": "BRIN-BD11", "assay": "Inhibition of Katp in rat BRIN-BD11 cells assessed as increase in rate of insulin release after 20 mins in presence of 5.6 mM glucose by radioimmunoassay relative to basal level", "assay_type": "cell-based", "how_it_was_run": "as §1"}, "[11]": {"assay": "Induction of increase in glucose-induced insulin secretion in rat BRIN-BD11 cells assessed as insulin release per million cells at 10 mM after 20 mins by radioimmunoassay (reference value: 1 +/- 0.03 ng)", "assay_type": "functional", "how_it_was_run": "as §1"}, "[12]": {"assay": "Induction of increase in glucose-induced insulin secretion in rat BRIN-BD11 cells assessed as insulin release per million cells at 30 mM after 20 mins by radioimmunoassay (reference value: 1 +/- 0.03 ng)", "assay_type": "functional", "how_it_was_run": "as §1"}, "[13]": {"assay": "Induction of GLP1 release in mouse GLUTag cells at 10 nM after 2 hrs by ELISA relative to basal level"}}, "note": "Calls of active or inactive are those of the source. The calls are words filed in the database; no cut-off is given here. Where a SMILES comes first, the peptide text is derived from it.", "data": [{"smiles": "CC[C@H](C)[C@H](NC(=O)[C@@H](N)CCCNC(=N)N)C(=O)N[C@@H](CS)C(=O)N[C@H](C(=O)N1CCC[C@H]1C(=O)N[C@H](C(=O)N1CCC[C@H]1C(=O)N[C@@H](Cc1ccccc1)C(=O)N1CCC[C@H]1C(=O)N[C@@H](CCSC)C(=O)N[C@@H](CS)C(=O)N[C@@H](Cc1ccc(O)cc1)C(=O)O)[C@@H](C)CC)[C@@H](C)O", "note": "(H-RICTPIPFPMCY-OH)", "values": [{"measurement": "Activity", "setting": "Mus musculus [1]", "value": "Non-Toxic"}, {"measurement": "Activity", "setting": "BRIN-BD11 [2]", "value": 1, "unit": "×10⁻⁹ M"}, {"measurement": "Activity", "setting": "BRIN-BD11 [3]", "value": 395, "unit": "%"}, {"measurement": "Activity", "setting": "Mus musculus [4]", "value": "Non-Toxic"}, {"measurement": "Activity", "setting": "[5]", "value": 159, "unit": "%"}, {"measurement": "Activity", "setting": "Rattus norvegicus", "value": "Non-Toxic"}]}, {"smiles": "CC[C@H](C)[C@H](NC(=O)[C@H](CS)NC(=O)[C@@H](NC(=O)[C@@H](N)CCCNC(=N)N)[C@@H](C)O)C(=O)N1CCC[C@H]1C(=O)N[C@H](C(=O)N1CCC[C@H]1C(=O)N[C@@H](CC(C)C)C(=O)N[C@H](C(=O)N[C@@H](CCSC)C(=O)N[C@@H](CS)C(=O)O)C(C)C)[C@@H](C)CC", "note": "(H-RTCIPIPLVMC-OH)", "values": [{"measurement": "Activity", "setting": "Mus musculus [1]", "value": "Non-Toxic"}, {"measurement": "Activity", "setting": "Mus musculus [6]", "value": "Active"}, {"measurement": "Activity", "setting": "BRIN-BD11 [3]", "value": 201, "unit": "%"}, {"measurement": "Activity", "setting": "Mus musculus [4]", "value": "Non-Toxic"}, {"measurement": "Activity", "setting": "[7]", "value": 1, "unit": "×10⁻⁷ M"}, {"measurement": "Activity", "setting": "[5]", "value": 193, "unit": "%"}, {"measurement": "Activity", "setting": "Rattus norvegicus", "value": "Non-Toxic"}, {"measurement": "Activity", "setting": "BRIN-BD11 [8]", "value": 1, "unit": "×10⁻⁷ M"}]}, {"smiles": "CC[C@H](C)[C@H](NC(=O)[C@H](C)NC(=O)[C@H](CO)NC(=O)[C@H](CS)NC(=O)[C@@H](NC(=O)[C@@H](N)CCCNC(=N)N)C(C)C)C(=O)N1CCC[C@H]1C(=O)N[C@@H](CC(C)C)C(=O)N1CCC[C@H]1C(=O)N[C@@H](Cc1c[nH]c2ccccc12)C(=O)N[C@@H](CS)C(=O)N[C@@H](Cc1cnc[nH]1)C(=O)O", "note": "(H-RVCSAIPLPWCH-OH)", "values": [{"measurement": "inhibition", "setting": "BRIN-BD11 [9]", "value": "Dose-dependent effect"}, {"measurement": "inhibition", "setting": "BRIN-BD11 [10]", "value": "Dose-dependent effect"}]}, {"smiles": "C[C@H](N)C(=O)O", "note": "[ALANINE]", "values": [{"measurement": "Activity", "setting": "[11]", "value": 3.05, "unit": "ng"}]}, {"smiles": "[Cl-].[K+]", "note": "[POTASSIUM CHLORIDE]", "values": [{"measurement": "Activity", "setting": "[12]", "value": 4.05, "unit": "ng"}]}, {"smiles": "CC[C@H](C)[C@H](NC(=O)[C@@H](N)CCCNC(=N)N)C(=O)N[C@@H](CS)C(=O)N[C@H](C(=O)N[C@@H](C)C(=O)N[C@H](C(=O)N1CCC[C@H]1C(=O)N[C@@H](CC(C)C)C(=O)N1CCC[C@H]1C(=O)N[C@@H](CCSC)C(=O)N[C@@H](CS)C(=O)N[C@@H](CC(C)C)C(=O)O)[C@@H](C)CC)[C@@H](C)O", "note": "(H-RICTAIPLPMCL-OH)", "values": [{"measurement": "Activity", "setting": "Mus musculus [1]", "value": "Non-Toxic"}, {"measurement": "Activity", "setting": "BRIN-BD11 [3]", "value": 233, "unit": "%"}, {"measurement": "Activity", "setting": "Mus musculus [4]", "value": "Non-Toxic"}, {"measurement": "Activity", "setting": "[7]", "value": 1, "unit": "×10⁻⁶ M"}, {"measurement": "Activity", "setting": "[5]", "value": 217.5, "unit": "%"}, {"measurement": "Activity", "setting": "Rattus norvegicus", "value": "Non-Toxic"}, {"measurement": "Activity", "setting": "BRIN-BD11 [8]", "value": 1, "unit": "×10⁻⁷ M"}]}, {"smiles": "CC[C@H](C)[C@H](NC(=O)[C@H](CS)NC(=O)[C@@H](NC(=O)[C@@H](N)CCCNC(=N)N)[C@@H](C)O)C(=O)N1CCC[C@H]1C(=O)N[C@H](C(=O)N1CCC[C@H]1C(=O)N1CCC[C@H]1C(=O)N[C@H](C(=O)N[C@@H](CS)C(=O)N[C@@H](Cc1ccccc1)C(=O)O)C(C)C)[C@@H](C)CC", "note": "(H-RTCIPIPPVCF-OH)", "values": [{"measurement": "Activity", "setting": "Mus musculus [1]", "value": "Non-Toxic"}, {"measurement": "Activity", "setting": "Mus musculus [6]", "value": "Active"}, {"measurement": "Activity", "setting": "BRIN-BD11 [3]", "value": 163, "unit": "%"}, {"measurement": "Activity", "setting": "Mus musculus [4]", "value": "Non-Toxic"}, {"measurement": "Activity", "setting": "[7]", "value": 1, "unit": "×10⁻⁸ M"}, {"measurement": "Activity", "setting": "Rattus norvegicus", "value": "Non-Toxic"}, {"measurement": "Activity", "setting": "[13]", "value": 289.3, "unit": "%"}, {"measurement": "Activity", "setting": "BRIN-BD11 [8]", "value": 1, "unit": "×10⁻⁶ M"}]}]}
